# Data taken from the EternaBench riboswitch data.
# System: MS2 coat protein
# Assay: apparent Kd, MS2 coat protein; higher = weaker binding; RNA-MaP array; theophylline 2 mM where present
# Outline: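 Stalled E. coli RNA polymerase transcribed the designs on Illumina sequencing-chip clusters. SNAP-549-labelled MS2 coat protein was titrated from 0.7 or 1.5 nM, doubling to 3 µM, without and then with constant ligand, in 100 mM Tris-HCl pH 7.5, 80 mM KCl, 4 mM MgCl2, BSA, DTT, yeast tRNA and Tween-20. Per-cluster binding curves were fitted to green signal normalised to red-channel RNA signal and control-cluster median Fmax. The apparent Kd is the median of the filtered fits.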
# [1] = designed as: ON switch for theophylline, no ligand
# [2] = ligand present: theophylline, designed as: ON switch for theophylline
# [3] = designed as: OFF switch for theophylline, no ligand
# [4] = ligand present: theophylline, designed as: OFF switch for theophylline
Sequence,apparent Kd [1] [nM],apparent Kd [2] [nM],apparent Kd [3] [nM],apparent Kd [4] [nM]
UUACAUGAGGAUCACCCAUGUCAUAAUGAUACCAGAUAGUUGAUGAUCCCUUGGCAGCAUAGUACCUAGACAUGUGAGUCAUAGG,113,132,–,–
CGGUUUGUGAUGGAUACCAGCAGAGAAAAUGUUUAUCCUGACAUGAGGAUCACCCAUGUGUGCCCUUGGCAGCUGUUGUGGGCUG,–,–,56.2,75.3
UAUAAAAUAACAGAUACCAGCGUGUUAUAAAACAUGAGGAUCACCCAUGUAGUGAUCAAGCGCCCUUGGCAGCUGGUAUUUUAUA,101,126,–,–
UGCAUCAUAAUCAUGUUGGUGCUAGGUGAUACCAGCAUCGAAAGAUGCCCUUGGCAGCACCAACAUGAGGAUCACCCAUGUAAUA,114,337,–,–
AGUCUAUGGAGAGAUACCAGUGAGAGCCAUAGACAUGAGGAUCACCCAUGUGACAUGGAUCACCCUUGGCAGCUCAACGAGCUCU,126,20.2,–,–
AGUGUUGUAACUGAUACCAGACCUUUGCUUAUACAUGAGGAUCACCCAUGUAAAAUGGCGGUCCCUUGGCAGCAGAGAAGACGCA,40.1,12.2,–,–
CUAGGAAACUAGUAAGGGUGGUAUAGAGAUACCAGUACAGAAAUGUACCCUUGGCAGCUCACUGCAACAUGAGGAUCACCCAUGU,–,–,32.3,102
AUCUGUAUGUUUUCGUGUUUUAUUACAGAUACCAGACUAUACGUUGUCCCUUGGCAGCUGGAUGACAUGAGGAUCACCCAUGUUG,–,–,33.5,36.6
AUUCCAUUGGUGCAGUUGUUAAAUGGCGAUACCAGCGUGGAAACACGCCCUUGGCAGCGCCAAAACAUGAGGAUCACCCAUGUUA,–,–,61,120
UGGGCAUACAUGAGGAUCACCCAUGUAGAUACCAGCACUAGCCUGUGCCCUUGGCAGCUAACCGGGUCGAGAACUUAGUGCUCCU,–,–,11.8,52.7
ACGCUGAUUGAUUACAAUCAGCGAAAAGAUACCAGUGGGUAAUCCCACCCUUGGCAGCUUAAACAUGAGGAUCACCCAUGUGGUA,74.5,123,–,–
UCUUUCUAUGUAGAUACCAGCAUGUUAUAUUUCUAAUGACAUGAGGAUCACCCAUGUAAAUGCCCUUGGCAGCUGCGUUUUCUUU,16.9,13.2,–,–
AUGUCGUUGAAUAUAGCGGCUUGGAGUGAUACCAGUAUGAUCCAAUACCCUUGGCAGCAUAACAUGAGGAUCACCCAUGUUCCAG,21.3,31.6,–,–
AUAACAUGAGGAUCACCCAUGUAGAGUGAUACCAGACUAUGUAAUGUCCCUUGGCAGCACAAGUAAAGUUAUAAAUAAUGAUAGA,157,27.2,–,–
GUAAAUGUGACGGAUACCAGCGUGUUGUAGAACAUGAGGAUCACCCAUGUAGUGAUCAUGCGCCCUUGGCAGCUGGUAUGUUUGU,474,841,–,–
UUUGAUAGGACAGAUACCAGCGUGUUGUUGAACAUGAGGAUCACCCAUGUAGUGAUCAGGCGCCCUUGGCAGCUGGUUUGUUAGG,416,347,–,–
AAUAUAAGUGUAAUUUUAUGUAUCUCUGAUACCAGACCCUCAUGUGUCCCUUGGCAGCAGUAACAUGAGGAUCACCCAUGUAAAA,65.4,310,–,–
GAUGAAGUAACUGAUACCAGUGUACUGACAUGAGGAUCACCCAUGUUGGGUUUUGUUGUACACCCUUGGCAGCAGAAUCUUUAUC,–,–,52.3,84.9
AGACAUGAGGAUCACCCAUGUAGCACGGAUACCAGAUCCAGAUGUAUCCCUUGGCAGCUGUGGUACAGCGUUGCAACGCUCCUAG,–,–,20.7,28.1

Sequence,apparent Kd [1] [nM],apparent Kd [2] [nM],apparent Kd [3] [nM],apparent Kd [4] [nM]
UAUAUAAUAACAGAUACCAGCGUGUUAUAAAACAUGAGGAUCACCCAUGUAGUGAUCAAGCGCCCUUGGCAGCUGGUAUUAUAUA,72.2,146,–,–
CAUACUUUAGUAUGUUAUGUGGACAGUGAUACCAGAUACGAAAGUAUCCCUUGGCAGCACAACAUGAGGAUCACCCAUGUAAUUU,26.1,15.6,–,–
CCGCCCACGAAUGAUACCAGCUAAAAUCAUGUACCAGACACAUGAGGAUCACCCAUGUAAAGCCCUUGGCAGCGUACGCCACCCG,–,–,23.5,26.4
AAAACACAUGAGGAUCACCCAUGUCGUGAUACCAGUCAACAUGAGGACCCUUGGCAGCAUAAAAUGGGUAACAUGAGGAUAACCC,–,–,89.6,146
AGACAUGAGGAUCACCCAUGUAGUACGGAUACCAGAUCCAGAUGUAUCCCUUGGCAGCUGUGGUACAGCGUUACAUCGCUCCUAG,–,–,15.1,19.4
UAUAACAUGAGGAUCACCCAUGUAAGUGAUACCAGAUAAAUAAUAGUCCCUUGGCAGCAUAUUGGGAAAGUGUAUAAUAUAUAUU,52.2,57,–,–
AUUAAUAGUUGUGAUACCAGACGAACAUGAGGAUCACCCAUGUAACUUAAGAGUGUUGAUGUCCCUUGGCAGCACUGUUUAGUUA,108,87.8,–,–
UUUUAAGGGAUCGGUGCUGGUAGCAGAGAUACCAGAGUAAUGAUACUCCCUUGGCAGCUCAGUACAUGAGGAUCACCCAUGUUUU,–,–,17.4,25.9
UGUUUUGUGAUGGAUACCAGCAGAGAAAACGUUUAUCCUAACAUGAGGAUCACCCAUGUAUGCCCUUGGCAGCUGUUGUGGGAUA,–,–,29.7,34.1
AGUACUCGAACGGAUACCAGCCGGACAUGAGGAUCACCCAUGUCCUACCUAUGUUCGGUUGGCCCUUGGCAGCCGUUCGUGUACA,215,51,–,–
CGAAUACUGAGUGAUACCAGUGAAAGAUAACUGUAUACACAUGAGGAUCACCCAUGUACACACCCUUGGCAGCACACUAGAUCGA,33.3,17.4,–,–
GCGAUACGUACUGAUACCAGAGACAUGAGGAUCACCCAUGUCCCAUGAUCAUACCUCAGACUCCCUUGGCAGCAGGAUAAGUGAG,–,–,11.2,18.3
AAACAUGAGGAUCACCCAUGUUCAAUAGAUACCAGUGAUACGGUGCACCCUUGGCAGCUGUUGCUGAGUGAUGGUUCCCUCGGUA,29,37.3,–,–
AUGUCAUUGGUGUAGCUGUGAAGUGGCGAUACCAGCGUGGAAACACGCCCUUGGCAGCGCCAAAACAUGAGGAUCACCCAUGUUA,–,–,22.3,156
ACGACGCAUAGUGAUACCAGCACAACAUGAGGAUCACCCAUGUCACUUAUGUAGUAAUAAUGCCCUUGGCAGCACUAUGCGUCAG,55.2,65.6,–,–
ACGACAUGAGGAUCACCCAUGUAAGGUGAUACCAGACGAAGUAAUGUCCCUUGGCAGCACAAGCAUAGUUGCGAUUAUUGUACGA,438,158,–,–
CGAGUUCGCUGAUGGGCUACGUCAGGUGAUACCAGCCACUCCCGCGGCCCUUGGCAGCACAUGAGGAUCACCCAUGUAGAGCUUG,–,–,13.6,238
CCUAUGACAUGAGGAUCACCCAUGUUGGAUACCAGCGCAUGAGGACGCCCUUGGCAGCCAAUGAACAUGAGGAUACAUGAGGAUC,44.5,185,–,–
GAGCUGAUGUAGAAAUUUUAUUUAUGAGAUACCAGUACAGAAAUGUACCCUUGGCAGCUCAAUUUUACAUGAGGAUCACCCAUGU,–,–,12.1,13.4
